Active and inactive are the calls of the source. The rule behind the calls is not given here.
Legend:
[1] = target: T1, 3',5'-cyclic-AMP phosphodiesterase 4B (Homo sapiens, UniProt Q07343); assay: Inhibition of recombinant human PDE-4B expressed in Escherichia coli at 20 uM using cAMP as substrate incubated for 60 mins by PDE4 assay kit method relative to control
Procedure, shortened: (§1)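 Human recombinant PDE4 expressed in E. coli, incubated with cAMP and 5'-nucleotidase in 10 mM Tris-HCl pH 7.4 at 30 °C for 60 min. Released phosphate detected colorimetrically after 30 min colour development. IC50 from five concentrations by nonlinear regression; mean of two or three independent runs, each in triplicate.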

Mus musculus [2] = assay: Antiinflammatory activity in BALB/cJRj mouse air pouch model assessed as decrease in LPS-stimulated monocyte recruitment in air pouch at 2 uM, sc measured after 6 hrs by flow cytometry analysis; format: functional, organism-based
Procedure, shortened: (§2)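 Seven-week-old BALB/cJRj mice. Dorsal subcutaneous air pouch made under isoflurane with 3 mL filtered air on day 0, refilled day 3. On day 7, 2 mL LPS (10 ng/mL) in 0.5% DMSO with compound at 2, 20 or 200 µM injected into the pouch; controls got 0.5% DMSO in saline. After 6 h, exudate collected by lavage with 2 mL 5 mM PBS-EDTA. Cells counted and stained for Ly6G and F4/80, then analysed by flow cytometry. Eight to 17 animals per group.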

Mus musculus [3] = assay: Antiinflammatory activity in BALB/cJRj mouse air pouch model assessed as decrease in LPS-stimulated monocyte recruitment in air pouch at 20 uM, sc measured after 6 hrs by flow cytometry analysis (reference value: 1.9); format: functional; procedure, shortened: as §2
Macrophage [4] = assay: Antiinflammatory activity against LPS-treated human PBMC derived primary macrophages assessed as increase in flattened cell morphology at 10 uM incubated for 24 hrs by scanning electron microscopic analysis; format: functional, cell-based
Procedure, shortened: (§3)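 Human PBMCs isolated from EDTA blood (red cells lysed by hypotonic shock), grown on coverslips in RPMI 1640 + 10% heat-inactivated FBS with 25 ng/mL M-CSF for 24 h at 37 °C, 5% CO2. Non-adherent cells removed, then 24 h stimulation with LPS 10 ng/mL in 0.5% DMSO ± compound. Cells fixed in 2.5% glutaraldehyde, dehydrated in ethanol, dried with HMDS, gold-palladium coated, imaged by FE-SEM at 2 kV.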

Macrophage [5] = assay: Antiinflammatory activity against human PBMC derived primary macrophages assessed as reduction in LPS-induced vesicle number at 10 uM incubated for 24 hrs by scanning electron microscopic analysis; format: functional, cell-based; procedure, shortened: as §3
Macrophage [6] = assay: Antiinflammatory activity against LPS-treated human PBMC derived primary macrophages assessed as intricate cytoplasm at 10 uM incubated for 24 hrs by scanning electron microscopic analysis; format: functional, cell-based; procedure, shortened: as §3
Macrophage [7] = assay: Antiinflammatory activity against LPS-induced human PBMC derived primary macrophages assessed as increase in cell size at 10 uM incubated for 24 hrs by scanning electron microscopic analysis; format: functional, cell-based; procedure, shortened: as §3
Macrophage [8] = assay: Cytotoxicity against human PBMC derived primary macrophages assessed as reduction in cell viability at 10 uM incubated for 24 hrs by LDH assay; format: cell-based
Procedure, shortened: (§4)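 Cell death in human PBMC-derived macrophages (M-CSF 25 ng/mL, 24 h) after 24 h LPS (10 ng/mL, 0.5% DMSO) plus compound at 5–50 µM. LDH activity measured in supernatant with a commercial kit, absorbance at 492 nm corrected at 700 nm. Eight donors.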

Macrophage [9] = assay: Antiinflammatory activity against human PBMC derived primary macrophages assessed as reduction in LPS-induced IL-8 level at 10 uM incubated for 24 hrs by ELISA relative to control; format: functional
Procedure, shortened: (§5)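 Macrophages from human blood PBMCs, differentiated 24 h with 25 ng/mL M-CSF, non-adherent cells removed. Stimulated 24 h with 10 ng/mL E. coli LPS in 0.5% DMSO, with compound at 5–50 µM. Supernatant cytokines measured by sandwich ELISA against a recombinant standard curve. Detection limits: IL-1β 3.9, IL-6 and TNF-α 7.8, IL-8 15.7 pg/mL. Cells from 8 donors; Kruskal–Wallis then Wilcoxon–Mann–Whitney tests.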

Mus musculus [10] = assay: Antiinflammatory activity in BALB/cJRj mouse air pouch model assessed as decrease in LPS-stimulated monocyte recruitment in air pouch at 200 uM, sc measured after 6 hrs by flow cytometry analysis (reference value: 1.9); format: functional; procedure, shortened: as §2
Mus musculus [11] = assay: Antiinflammatory activity in BALB/cJRj mouse air pouch model assessed as decrease in LPS-stimulated macrophage recruitment in air pouch at 2 to 200 uM, sc measured after 6 hrs by flow cytometry analysis; format: functional, organism-based; conditions: dose 2-200 µM; procedure, shortened: as §2
[12] = target: T1, 3',5'-cyclic-AMP phosphodiesterase 4B; assay: Inhibition of recombinant human PDE-4B expressed in Escherichia coli using cAMP as substrate incubated for 60 mins by PDE4 assay kit method; procedure, shortened: as §1
[13] = Lipophilicity, logP of compound; format: physicochemical; conditions: octanol/water
Procedure, shortened: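 LogP calculated with software, not measured.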

Macrophage [14] = assay: Antiinflammatory activity against human PBMC derived primary macrophages assessed as reduction in LPS-induced cell morphology changes at 50 uM incubated for 24 hrs by scanning electron microscopic analysis; format: functional, cell-based; procedure, shortened: as §3
Macrophage [15] = assay: Cytotoxicity against human PBMC derived primary macrophages assessed as reduction in cell viability at 5 to 50 uM incubated for 24 hrs by LDH assay; format: cell-based; conditions: dose 5-50 µM; procedure, shortened: as §4
Macrophage [16] = assay: Antiinflammatory activity against human PBMC derived primary macrophages assessed as reduction in LPS-induced IL-8 level at 20 uM incubated for 24 hrs by ELISA relative to control; format: functional; procedure, shortened: as §5
Macrophage [17] = assay: Antiinflammatory activity against human PBMC derived primary macrophages assessed as reduction in LPS-induced IL-8 level at 50 uM incubated for 24 hrs by ELISA relative to control; format: functional; procedure, shortened: as §5
Macrophage [18] = assay: Antiinflammatory activity against human PBMC derived primary macrophages assessed as reduction in LPS-induced IL-1beta level at 20 uM incubated for 24 hrs by ELISA relative to control; format: functional; procedure, shortened: as §5
Macrophage [19] = assay: Antiinflammatory activity against human PBMC derived primary macrophages assessed as reduction in LPS-induced IL-1beta level at 50 uM incubated for 24 hrs by ELISA relative to control; format: functional; procedure, shortened: as §5
Macrophage [20] = assay: Antiinflammatory activity against human PBMC derived primary macrophages assessed as reduction in LPS-induced TNF-alpha level at 50 uM incubated for 24 hrs by ELISA relative to control; format: functional; procedure, shortened: as §5
Macrophage [21] = assay: Antiinflammatory activity against human PBMC derived primary macrophages assessed as reduction in LPS-induced TNF-alpha level at 5 uM incubated for 24 hrs by ELISA relative to control; format: functional; procedure, shortened: as §5
Macrophage [22] = assay: Antiinflammatory activity against human PBMC derived primary macrophages assessed as reduction in LPS-induced IL-6 level at 50 uM incubated for 24 hrs by ELISA relative to control; format: functional; procedure, shortened: as §5
Macrophage [23] = assay: Antiinflammatory activity against human PBMC derived primary macrophages assessed as reduction in LPS-induced IL-6 level at 20 uM incubated for 24 hrs by ELISA relative to control; format: functional; procedure, shortened: as §5
Macrophage [24] = assay: Antiinflammatory activity against human PBMC derived primary macrophages assessed as reduction in LPS-induced IL-6 level at 10 uM incubated for 24 hrs by ELISA relative to control; format: functional; procedure, shortened: as §5
Macrophage [25] = assay: Antiinflammatory activity against human PBMC derived primary macrophages assessed as reduction in LPS-induced IL-6 level at 5 uM incubated for 24 hrs by ELISA relative to control; format: functional; procedure, shortened: as §5
Mus musculus [26] = assay: Antiinflammatory activity in BALB/cJRj mouse air pouch model assessed as decrease in LPS-stimulated monocyte recruitment in air pouch at 200 uM, sc measured after 6 hrs by flow cytometry analysis relative to control; format: functional; procedure, shortened: as §2
Mus musculus [27] = assay: Antiinflammatory activity in BALB/cJRj mouse air pouch model assessed as decrease in LPS-stimulated macrophage recruitment in air pouch at 2 to 20 uM, sc measured after 6 hrs by flow cytometry analysis; format: functional, organism-based; conditions: dose 2-20 µM; procedure, shortened: as §2
Mus musculus [28] = assay: Antiinflammatory activity in BALB/cJRj mouse air pouch model assessed as decrease in LPS-stimulated monocyte recruitment in air pouch at 2 to 20 uM, sc measured after 6 hrs by flow cytometry analysis; format: functional, organism-based; conditions: dose 2-20 µM; procedure, shortened: as §2

T1 sequence (Q07343 whole entry): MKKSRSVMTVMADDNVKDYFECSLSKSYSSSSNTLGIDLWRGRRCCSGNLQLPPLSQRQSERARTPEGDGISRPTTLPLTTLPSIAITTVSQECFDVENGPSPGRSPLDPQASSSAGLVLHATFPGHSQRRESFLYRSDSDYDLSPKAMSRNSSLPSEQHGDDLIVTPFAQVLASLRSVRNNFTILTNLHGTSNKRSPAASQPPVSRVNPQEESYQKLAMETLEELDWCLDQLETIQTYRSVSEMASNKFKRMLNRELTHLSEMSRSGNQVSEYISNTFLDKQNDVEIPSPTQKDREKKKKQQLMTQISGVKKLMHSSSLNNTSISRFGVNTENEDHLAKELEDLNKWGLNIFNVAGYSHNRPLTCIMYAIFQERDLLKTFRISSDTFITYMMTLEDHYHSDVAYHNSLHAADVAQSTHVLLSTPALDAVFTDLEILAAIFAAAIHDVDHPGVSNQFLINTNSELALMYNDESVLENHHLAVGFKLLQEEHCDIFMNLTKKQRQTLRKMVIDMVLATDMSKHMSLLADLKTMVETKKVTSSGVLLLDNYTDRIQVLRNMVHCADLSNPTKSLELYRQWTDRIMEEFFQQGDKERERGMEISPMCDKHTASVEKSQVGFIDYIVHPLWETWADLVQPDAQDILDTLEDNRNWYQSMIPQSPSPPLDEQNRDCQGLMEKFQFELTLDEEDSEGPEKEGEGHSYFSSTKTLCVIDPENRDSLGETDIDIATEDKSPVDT

| SMILES | inhibition [1] | also measured |
| --- | --- | --- |
| CC(C)Cn1c(=O)n(C)c(=O)c2nc[nH]c21 | 38% | – |
| CC1=NN(Cc2ccccc2)C(=O)C(c2c[nH]c3ccc(I)cc23)C1 (stereo not given) | 4.5% | – |
| COc1ccc2[nH]cc(-c3cc(C)nn(C)c3=O)c2c1 | 21.8% | – |
| CC1=NN(Cc2ccccc2)C(=O)C(c2c[nH]c3ccc(Br)cc23)C1 (stereo not given) | 8.7% | – |
| Cc1cc(-c2c[nH]c3ccc(I)cc23)c(=O)[nH]n1 | 5.9% | – |
| COc1ccc2[nH]cc(C3CC(C)=NN(Cc4ccccc4)C3=O)c2c1 (stereo not given) | 28.9% | – |
| Cc1cc(-c2c[nH]c3ccccc23)c(=O)n(C)n1 | 15.3% | – |
| O=C(Nc1c(Cl)cncc1Cl)c1ccc(OC(F)F)c(OCC2CC2)c1 [ROFLUMILAST] | 74.6% | inhibition (Mus musculus [2]): inactive; fold change (FC) (Mus musculus [3]): 3.5; Activity (Macrophage [4]): Active; Activity (Macrophage [5]): Active; Activity (Macrophage [6]): Active; Activity (Macrophage [7]): Active; Activity (Macrophage [8]): Non-Toxic; inhibition at 10 µM (Macrophage [9]): 10%; fold change (FC) (Mus musculus [10]): 2; inhibition (Mus musculus [11]): inactive |
| COc1ccc2[nH]cc(-c3cc(C)nn(Cc4ccccc4)c3=O)c2c1 | 49.1% | – |
| CC1=NN(Cc2ccccc2)C(=O)C(c2c[nH]c3ccc(F)cc23)C1 (stereo not given) | 9.4% | – |
| COc1ccc2[nH]cc(-c3cc(C)n[nH]c3=O)c2c1 | 63.9% | IC50 [12]: 251 nM; logP [13]: 0.43; Activity (Macrophage [14]): Active; Activity (Macrophage [15]): Non-Toxic; inhibition at 20 µM (Macrophage [16]): 16%; inhibition at 50 µM (Macrophage [17]): 25%; inhibition at 20 µM (Macrophage [18]): 58%; inhibition at 50 µM (Macrophage [19]): 54%; inhibition at 50 µM (Macrophage [20]): 47%; inhibition at 5 µM (Macrophage [21]): 43%; inhibition at 50 µM (Macrophage [22]): 21%; inhibition at 20 µM (Macrophage [23]): 28%; inhibition at 10 µM (Macrophage [24]): 23%; inhibition at 5 µM (Macrophage [25]): 16%; inhibition in vivo at 200 µM (Mus musculus [26]): 69%; inhibition (Mus musculus [27]): Active; inhibition (Mus musculus [28]): Active |
| CC1=NNC(=O)C(c2c[nH]c3ccc([N+](=O)[O-])cc23)C1 (stereo not given) | 19.5% | – |
| Cc1cc(-c2c[nH]c3ccccc23)c(=O)n(Cc2ccccc2)n1 | 30.1% | – |
| Cc1cc(-c2c[nH]c3ccc([N+](=O)[O-])cc23)c(=O)[nH]n1 | 26.8% | – |
| COc1ccc2[nH]cc(C3CC(C)=NN(C)C3=O)c2c1 (stereo not given) | 13.4% | – |
| Cc1cc(-c2c[nH]c3ccc(Br)cc23)c(=O)[nH]n1 | 16.8% | – |
| Cc1cc(-c2c[nH]c3ccc(Br)cc23)c(=O)n(Cc2ccccc2)n1 | 14.2% | – |
| Cc1cc(-c2c[nH]c3ccc(F)cc23)c(=O)[nH]n1 | 23.6% | – |
| CC1=NNC(=O)C(c2c[nH]c3ccc(Br)cc23)C1 (stereo not given) | 9.8% | – |
| CC1=NN(Cc2ccccc2)C(=O)C(c2c[nH]c3ccccc23)C1 (stereo not given) | 17.7% | – |
| COc1ccc2[nH]cc(C3CC(C)=NNC3=O)c2c1 (stereo not given) | 37.5% | – |
| CC1=NNC(=O)C(c2c[nH]c3ccc(F)cc23)C1 (stereo not given) | 12.8% | – |
| CC1=NNC(=O)C(c2c[nH]c3ccccc23)C1 (stereo not given) | 32.3% | – |
| Cc1cc(-c2c[nH]c3ccc(F)cc23)c(=O)n(Cc2ccccc2)n1 | 17.6% | – |
| CC1=NNC(=O)C(c2c[nH]c3ccc(I)cc23)C1 (stereo not given) | 2.2% | – |
| Cc1cc(-c2c[nH]c3ccc(I)cc23)c(=O)n(Cc2ccccc2)n1 | 8.9% | – |
| CC1=NN(C)C(=O)C(c2c[nH]c3ccccc23)C1 (stereo not given) | 8.7% | – |
| Cc1cc(-c2c[nH]c3ccccc23)c(=O)[nH]n1 | 45.6% | – |

From ChEMBL document CHEMBL4732027, “Pyridazinone derivatives as potential anti-inflammatory agents: synthesis and biological evaluation as PDE4 inhibitors” (RSC Med Chem, 2021)
